aDG glyco act: increases alpha dystroglycan glycosylation. Pro5-aDG cells, alpha-DG glycosylation AlphaScreen (IIH6); 0% Pro5, 100% B10-LARGE cell signal. 360,000 compounds, 0.22% hits. activation, % at 10 µM;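 active means activation of at least 8% versus controls, or a plate z-score of at least 8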;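 further: Pro5 are CHO cells carrying HIG-tagged alpha-DG that lacks glycosylation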
UPR CHOP act: activators of apoptotic arm of unfolded protein response (CHOP); CHO-CHOP luciferase reporter, UPR activation, luminescence; percent of tunicamycin response over DMSO baseline; activation, % at 10 µM; 330,000 compounds, 0.34% hits;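 active means at 10 µM dose, activation of 40% or more, normalized to positive control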;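 further: 100% = tunicamycin at 10 µg/mL and 0% = DMSO alone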
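assay system = CHO CHOP reporter cells | amount = 500 CHO-CHOP cells per well | buffer or medium = F12 with 10% FBS | incubation = 16-18 h cell attachment, then 6 h compound exposure, 37 °C | detection = luminescence read with Steady-Glo | read-out = percent activation relative to tunicamycin control | controls = tunicamycin high control, DMSO low control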
CHOP inhibitor: blocks CHOP induction under ER stress. CHO-K1 CHOP-promoter luciferase, tunicamycin-induced, 15-18 h. inhibition, % at 10 µM. 220,000 compounds, 3.8% hits. AID 2732;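 active means compounds that reduced the stress-induced luciferase reporter signal by more than about 70% of percent inhibition, limit read from the data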;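 further: 0% = tunicamycin plus vehicle and 100% = wells without tunicamycin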
MPTP inh: permeability transition pore inhibition; 360,000 compounds, 1.4% hits; AID 602449; inhibition, % at 10 µM; isolated mouse mitochondria, Ca2+ swelling absorbance, 30 min;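 active means inhibition of 50% or more, scaled per plate between neutral and stimulator controls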;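 further: 0% = DMSO wells given calcium and 100% = 1 mM EGTA wells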
XBP1 UPR activ: activators of adaptive arm of unfolded protein response (XBP1); CHO-XBP1 luciferase reporter, IRE1-XBP1 UPR activation, luminescence; percent of tunicamycin response, DMSO as zero; 330,000 compounds, 0.33% hits; activation, % at 20 µM;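 active means versus positive control, 20 µM dose yields 30% or more activation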;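 further: 100% = tunicamycin at 10 µg/mL and 0% = DMSO only wells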
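assay system = CHO-XBP1 luciferase reporter cells | amount = 1000 cells/well | buffer or medium = F12 plus 10% FBS | compound dosing = single point, 20 µM final compound, 1% DMSO | incubation = 16-18 h cell attachment at 37 °C, then 6 h compound exposure | detection = Steady-Glo luminescence read | controls = tunicamycin 10 µg/mL and vehicle-only wells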
GRIN3A LBD mod: modulates the human NR3A ligand-binding domain. Tm shift relative to glycine control, % at 25 µM. 340,000 compounds, 2.5% hits. AID 1259313. NR3A LBD differential scanning fluorimetry, Tm shift; 0% = protein alone, 100% = glycine-bound protein;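 active means melting temperature shift of at least 10% of the positive control shift, at one fixed dose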
* marks the source's active call; other numbers are inactive results. Shown are actives, neighbours in structure and some others; about 5.6% of the full set was active somewhere.

Screening O=C(Nc1cccc(Cl)c1)c1cc(N=Nc2ccc([N+](=O)[O-])cc2Cl)ccc1O returned aDG glyco act 0, UPR CHOP act -1, CHOP inhibitor 36, MPTP inh 25, XBP1 UPR activ -5 and GRIN3A LBD mod 19*.
`Nc1c(C(=O)NC2CCCC2)c2nc3ccccc3nc2n1N` gave aDG glyco act 0, UPR CHOP act 2, CHOP inhibitor 74*, MPTP inh -3, XBP1 UPR activ 0 and GRIN3A LBD mod -20.
Cc1nc(N2CCCC2)c2nnn(Cc3ccccc3Cl)c2n1 was read as aDG glyco act 0, UPR CHOP act -1, CHOP inhibitor 73*, MPTP inh -1, XBP1 UPR activ -2 and GRIN3A LBD mod -4.
For COc1ccc(/C=N/NC(=O)c2ccc(NC(=O)c3cccc([N+](=O)[O-])c3)cc2)c(OC)c1 the results were aDG glyco act 1, UPR CHOP act 1, CHOP inhibitor 65, MPTP inh 1, XBP1 UPR activ 4 and GRIN3A LBD mod 18*.
CC(=O)c1ccc(NC(=O)Nc2cccc3ccccc23)cc1 was read as aDG glyco act 0, UPR CHOP act 3, MPTP inh 9, XBP1 UPR activ 0 and GRIN3A LBD mod 13*.
`O=Cc1cccn1-c1nccc(-c2ccco2)n1` gave aDG glyco act 0, UPR CHOP act 1, CHOP inhibitor 15, MPTP inh -2, XBP1 UPR activ 1 and GRIN3A LBD mod 0.
For COc1ccc(CN2CCN(C(c3ccc(F)cc3)c3ccc(F)cc3)CC2)c(OC)c1OC the results were aDG glyco act 0, UPR CHOP act 3, MPTP inh 41, XBP1 UPR activ -6 and GRIN3A LBD mod 13*.
For Cc1cc(C)n2nc(-c3sccc3-n3c(C)ccc3C)cc2n1 the results were aDG glyco act 0, UPR CHOP act 0, CHOP inhibitor 76*, MPTP inh -1, XBP1 UPR activ 2 and GRIN3A LBD mod -8.
COc1ccc(CN(C)C(=O)c2cccc(NC(=O)CC3SC(N4CCCCC4)=NC3=O)c2)c(OC)c1 (stereo not given) was read as aDG glyco act 1, MPTP inh 0 and GRIN3A LBD mod -2.
`COc1cc2c(cc1NC(=O)c1cccc(S(=O)(=O)N(C)C)c1)oc1ccccc12` gave aDG glyco act 0, UPR CHOP act 6, CHOP inhibitor -16, MPTP inh 0, XBP1 UPR activ 4 and GRIN3A LBD mod 14*.
`O=C1S/C(=C/c2ccccc2F)C(=O)N1CCN=C1NS(=O)(=O)c2ccccc21` gave aDG glyco act 0, UPR CHOP act -2, CHOP inhibitor 44, MPTP inh 15, XBP1 UPR activ -1 and GRIN3A LBD mod -8.
COC(=O)C1N[C@@H]([C@@H](NC(=O)COc2ccccc2)C(=O)NC2CC2)SC1(C)C (stereo not given in full) was read as aDG glyco act 0, UPR CHOP act -1, MPTP inh 2, XBP1 UPR activ 2 and GRIN3A LBD mod -3.
Screening CC(C)NS(=O)(=O)c1ccc(OCC(=O)N2CCCC2)cc1 returned aDG glyco act 0, UPR CHOP act -1, CHOP inhibitor -2, MPTP inh 0, XBP1 UPR activ -2 and GRIN3A LBD mod 1.
Screening CC(=O)c1c(C)[nH]c(C(=O)CN2C(=O)NC(C)(c3ccc4c(c3)OCCO4)C2=O)c1C (stereo not given) returned aDG glyco act 0, UPR CHOP act 1, MPTP inh -2, XBP1 UPR activ 0 and GRIN3A LBD mod 32*.
Screening O=C(/C=C/c1ccco1)NC(=S)Nc1ccc(N2CCOCC2)c(Cl)c1 returned aDG glyco act 0, UPR CHOP act -2, CHOP inhibitor 75*, MPTP inh 1, XBP1 UPR activ 6 and GRIN3A LBD mod -3.
Screening Oc1c(C=Nc2ccccc2)sc(=S)n1Cc1ccccc1 returned aDG glyco act 0, UPR CHOP act -1, CHOP inhibitor 80*, MPTP inh 2, XBP1 UPR activ 1 and GRIN3A LBD mod -6.
Screening CC(=O)c1ccc(NC(=O)c2ccccc2-c2ccccc2C(=O)O)cc1 returned aDG glyco act 0, UPR CHOP act -1, MPTP inh -1, XBP1 UPR activ -3 and GRIN3A LBD mod 2.
Screening CN(CC(=O)Nc1ccc(N2CCOCC2)cc1)CC(=O)Nc1ccccc1C#N returned aDG glyco act 0, UPR CHOP act 3, CHOP inhibitor -1, MPTP inh -1, XBP1 UPR activ 0 and GRIN3A LBD mod 8.
Screening O=C(Nc1nc(-c2ccc(Cl)s2)cs1)c1cccs1 returned aDG glyco act 1, UPR CHOP act 5, CHOP inhibitor 62, MPTP inh 13, XBP1 UPR activ 13 and GRIN3A LBD mod 17*.
`CCOc1ncccc1C(=O)OCC(=O)c1c(N)n(C)c(=O)n(C)c1=O` gave aDG glyco act 0, UPR CHOP act -1, CHOP inhibitor 86*, MPTP inh -2, XBP1 UPR activ 0 and GRIN3A LBD mod 1.
`COc1ccc([C@H]2CC(=O)C=C(c3c(OC)cccc3OC)C2)cc1` gave aDG glyco act 0, UPR CHOP act 0, MPTP inh 0, XBP1 UPR activ 3 and GRIN3A LBD mod 0.
Screening CCCCCCN1CC(=O)N2Cc3[nH]c4ccccc4c3C[C@H]2C1=O returned aDG glyco act 0, UPR CHOP act 0, MPTP inh 0, XBP1 UPR activ -2 and GRIN3A LBD mod -3.
Screening CC1/C(=N/O)CC(c2ccco2)NC1c1ccco1 (stereo not given) returned aDG glyco act 0, UPR CHOP act 1, CHOP inhibitor 10, MPTP inh 1, XBP1 UPR activ -2 and GRIN3A LBD mod -3.
Screening O=C(NNC(=O)c1c(O)c2ccccc2[nH]c1=O)c1ccccc1 returned aDG glyco act 0, UPR CHOP act 2, MPTP inh -1, XBP1 UPR activ 2 and GRIN3A LBD mod -2.
Screening Cc1ccc2nc(Cl)c(/C=N/Nc3nc(C)cc(C)n3)c(=O)n2c1 returned aDG glyco act 0, UPR CHOP act 1, CHOP inhibitor 18, MPTP inh 0, XBP1 UPR activ 1 and GRIN3A LBD mod 1.
`O=c1cc(-c2ccc(O)cc2)oc2ccc3ccccc3c12` gave aDG glyco act 0, UPR CHOP act -10, MPTP inh 8, XBP1 UPR activ -9 and GRIN3A LBD mod 24*.

From PubChem BioAssay
